{"source": "ChEMBL document CHEMBL4196108", "about": "“5-Aroylindoles Act as Selective Histone Deacetylase 6 Inhibitors Ameliorating Alzheimer's Disease Phenotypes” (J Med Chem, 2018)", "key": {"[1]": {"target": "T1, Protein deacetylase HDAC6 (Mus musculus) (UniProt Q9Z2V5)", "T1 sequence (whole entry)": "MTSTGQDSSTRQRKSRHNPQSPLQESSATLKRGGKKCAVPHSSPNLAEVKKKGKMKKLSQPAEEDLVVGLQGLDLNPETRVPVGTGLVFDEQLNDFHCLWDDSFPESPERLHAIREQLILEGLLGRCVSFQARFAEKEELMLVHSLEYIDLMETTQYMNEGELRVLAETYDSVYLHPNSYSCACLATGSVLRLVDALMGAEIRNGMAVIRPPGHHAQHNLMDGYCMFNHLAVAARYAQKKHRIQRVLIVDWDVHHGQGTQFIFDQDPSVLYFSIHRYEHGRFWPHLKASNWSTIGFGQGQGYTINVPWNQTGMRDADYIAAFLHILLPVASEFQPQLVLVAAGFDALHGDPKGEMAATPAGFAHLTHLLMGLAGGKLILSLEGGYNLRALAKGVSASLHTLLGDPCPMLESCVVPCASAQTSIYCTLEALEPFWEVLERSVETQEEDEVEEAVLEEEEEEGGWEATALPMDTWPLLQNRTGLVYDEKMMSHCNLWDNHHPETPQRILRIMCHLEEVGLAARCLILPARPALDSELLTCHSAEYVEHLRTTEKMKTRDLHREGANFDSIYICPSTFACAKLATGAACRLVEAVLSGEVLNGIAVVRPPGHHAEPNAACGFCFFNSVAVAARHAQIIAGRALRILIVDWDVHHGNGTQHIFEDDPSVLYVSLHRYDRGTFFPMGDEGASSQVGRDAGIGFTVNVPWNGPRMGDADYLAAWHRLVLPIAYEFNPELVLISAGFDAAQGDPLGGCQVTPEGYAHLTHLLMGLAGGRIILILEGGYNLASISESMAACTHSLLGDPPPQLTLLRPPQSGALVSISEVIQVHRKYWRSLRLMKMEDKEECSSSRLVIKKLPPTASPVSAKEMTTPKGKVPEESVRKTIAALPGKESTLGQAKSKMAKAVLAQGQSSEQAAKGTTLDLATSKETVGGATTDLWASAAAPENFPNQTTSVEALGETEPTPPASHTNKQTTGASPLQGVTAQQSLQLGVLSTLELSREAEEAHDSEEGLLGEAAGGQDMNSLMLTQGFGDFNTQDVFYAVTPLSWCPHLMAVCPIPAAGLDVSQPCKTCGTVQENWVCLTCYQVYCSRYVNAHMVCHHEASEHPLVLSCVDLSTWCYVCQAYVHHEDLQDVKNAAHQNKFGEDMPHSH", "test": "Inhibition of HDAC6 in mouse Neuro-2a cells transfected with pCAX FLAG APP and pRK5-EGFP-Tau P301L plasmids assessed as increase in HSP70 protein expression 1 uM after 24 hrs by Western blot analysis", "assay_type": "cell-based", "how_it_was_run": "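SH-SY5Y and Neuro-2a cells cotransfected 24 h with APP695/Tau P301L plasmids, treated 24 h at 1 µM (ACY-1215 reference). 30 µg lysate immunoprecipitated overnight at 4 °C with anti-HDAC6 or anti-acetyl-lysine antibodies plus protein A/G beads, run on 8% SDS-PAGE, probed for Hsp90; Hsp70 by immunoblot. Three independent experiments.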"}, "[2]": {"target": "T2, Protein deacetylase HDAC6 (Homo sapiens) (UniProt Q9UBN7)", "T2 sequence (whole entry)": "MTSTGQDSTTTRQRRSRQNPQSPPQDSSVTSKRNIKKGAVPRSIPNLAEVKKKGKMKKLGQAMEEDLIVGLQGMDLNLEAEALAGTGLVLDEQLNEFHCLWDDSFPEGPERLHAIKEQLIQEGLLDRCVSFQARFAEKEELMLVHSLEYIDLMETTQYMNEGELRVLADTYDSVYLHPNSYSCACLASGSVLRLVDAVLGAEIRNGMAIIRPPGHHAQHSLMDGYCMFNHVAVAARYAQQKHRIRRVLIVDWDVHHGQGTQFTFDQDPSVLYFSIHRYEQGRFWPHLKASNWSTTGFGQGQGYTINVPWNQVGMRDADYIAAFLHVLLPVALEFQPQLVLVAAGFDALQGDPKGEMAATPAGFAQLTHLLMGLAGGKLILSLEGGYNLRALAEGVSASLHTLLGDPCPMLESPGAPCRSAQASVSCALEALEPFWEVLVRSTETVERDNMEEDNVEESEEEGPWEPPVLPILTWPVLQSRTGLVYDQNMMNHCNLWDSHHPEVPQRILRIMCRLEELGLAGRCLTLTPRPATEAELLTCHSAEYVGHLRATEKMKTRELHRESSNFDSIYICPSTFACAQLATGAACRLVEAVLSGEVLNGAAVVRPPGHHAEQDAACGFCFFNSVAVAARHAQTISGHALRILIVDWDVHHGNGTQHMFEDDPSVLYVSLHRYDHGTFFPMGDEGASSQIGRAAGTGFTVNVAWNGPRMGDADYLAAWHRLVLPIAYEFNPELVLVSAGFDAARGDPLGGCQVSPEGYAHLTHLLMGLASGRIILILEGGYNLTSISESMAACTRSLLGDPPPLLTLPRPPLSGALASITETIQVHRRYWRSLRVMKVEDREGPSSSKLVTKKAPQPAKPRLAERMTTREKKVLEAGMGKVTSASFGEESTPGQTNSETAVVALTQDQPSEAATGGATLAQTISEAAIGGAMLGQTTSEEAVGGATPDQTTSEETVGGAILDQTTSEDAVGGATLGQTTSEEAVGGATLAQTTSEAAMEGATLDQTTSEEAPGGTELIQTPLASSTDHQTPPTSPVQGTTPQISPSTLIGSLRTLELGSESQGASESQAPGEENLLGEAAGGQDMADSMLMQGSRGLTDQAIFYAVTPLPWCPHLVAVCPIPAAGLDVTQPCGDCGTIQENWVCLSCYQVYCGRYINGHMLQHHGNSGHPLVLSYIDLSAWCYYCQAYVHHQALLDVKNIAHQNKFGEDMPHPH", "test": "Inhibition of HDAC6 in human SH-SY5Y cells transfected with pCAX FLAG APP and pRK5-EGFP-Tau P301L plasmids assessed as increase in polyubiquitinated protein level at 0.01 to 1 uM after 24 hrs by immunoblot analysis", "assay_type": "cell-based", "how_it_was_run": "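SH-SY5Y cells transfected 24 h with APP695/Tau P301L plasmids, then treated; whole lysates immunoblotted for polyubiquitin complexes.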"}, "[3]": {"test": "Plasma concentration in Sprague-Dawley rat at 50 mg/kg, po after 1 hr by HPLC-MS/MS analysis", "assay_type": "ADME, organism-based"}, "[4]": {"test": "Drug uptake in Sprague-Dawley rat brain at 50 mg/kg, po after 1 hr by HPLC-MS/MS analysis", "assay_type": "ADME, organism-based", "settings": "read-out: Drug uptake"}, "[5]": {"test": "Drug uptake in Sprague-Dawley rat brain at 50 mg/kg, po after 3 hrs by HPLC-MS/MS analysis", "assay_type": "ADME, organism-based", "settings": "read-out: Drug uptake"}, "Mus musculus": {"tested_on": "Mus musculus", "test": "In vivo inhibition of HDAC6 in 3xTg-AD transgenic mouse brain hippocampal CA1 region assessed as downregulation of Tau phosphorylation at Ser396 residue at 50 mg/kg, po administered daily for 3 months by Western blot analysis"}}, "note": "The source made the active and inactive calls. The rule behind the calls is not given here."}
{"smiles": "COc1ccc(C(=O)c2ccc3c(ccn3Cc3ccc(C(=O)NO)cc3)c2)cc1", "values": [{"measurement": "inhibition", "setting": "[1]", "result": "Active"}, {"measurement": "inhibition", "setting": "[2]", "result": "Active"}, {"measurement": "concentration at 1 h", "setting": "[3]", "result": 8.5, "unit": "ng/mL"}, {"measurement": "concentration at 1 h", "setting": "[4]", "result": 10.4, "unit": "ng/g"}, {"measurement": "concentration at 3 h", "setting": "[5]", "result": 6.3, "unit": "ng/g"}, {"measurement": "inhibition", "setting": "Mus musculus", "result": "Active"}]}
